Bioassay records: PubChem BioAssay, several laboratories
A selection: hits, their analogues and other compounds. The true share with any hit is near 1.6%.
HKDC1 inhibitor: blocks human hexokinase HKDC1 activity | AID 493160 | Q2TB90 | 0.16% of 340,000 active | recombinant HKDC1, G6PDH/diaphorase resazurin coupled fluorescence | inhibition, % at 20 µM;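 active means inhibition above about 35% when tested at 20 µM, limit read from the data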;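 further: plate controls were DMSO wells with enzyme for no effect and DMSO wells lacking enzyme for full effect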
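Test system: Recombinant HKDC1 (HK5) hexokinase enzyme, produced in-house | Input: HKDC1 at 5 µg/mL | Buffer or medium: Tris pH 8.0 buffer with MgCl2, Tween-20, BSA, BME | Schedule: 90 min reaction incubation at room temperature, dark | Technique: Resazurin-to-resorufin fluorescence via G6PDH and diaphorase coupling, 525/613 nm | Controls: DMSO wells with and without enzyme mix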
ATG4B inhibitor: inhibitors of human ATG4B cysteine protease; ATG4B cleavage of LC3-PLA2, NBD-HPC fluorescence, 1 h; 0.51% of 340,000 active; inhibition, % at 8.33 µM; Q9Y4P1; AID 504462; in the data active means inhibition above about 40%
PfG6PD inh: PfG6PD (Plasmodium falciparum) enzyme inhibition. PfGluPho enzyme, NADPH resazurin-diaphorase fluorescence. inhibition, % at 20 µM. 0.78% of 350,000 active. AID 504690;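 active means inhibition reaching at least a set limit at 20 µM in the primary screen, cut at about 59% in these data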;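 further: 0% = DMSO wells with substrate and 100% = DMSO wells lacking glucose-6-phosphate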
PKA-R2B activ: PKA-R2B complex activation; P22694+P31323; PKA-R2B holoenzyme dissociation, Cy5-IP20 fluorescence polarization; R2B truncated from residue 108, S112A mutant; 0% DMSO only, 100% 113 µM cGMP; activation, % at 11.4 µM; 0.079% of 340,000 active;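 active means activation above a cutoff set at the mean over all compounds plus 3 SD, cut at about 18% in these data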;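 further: higher means more holoenzyme dissociation and a rise in polarization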
Target sequence (P31323 whole entry, looked up, other chains not shown, the tested form may be a part): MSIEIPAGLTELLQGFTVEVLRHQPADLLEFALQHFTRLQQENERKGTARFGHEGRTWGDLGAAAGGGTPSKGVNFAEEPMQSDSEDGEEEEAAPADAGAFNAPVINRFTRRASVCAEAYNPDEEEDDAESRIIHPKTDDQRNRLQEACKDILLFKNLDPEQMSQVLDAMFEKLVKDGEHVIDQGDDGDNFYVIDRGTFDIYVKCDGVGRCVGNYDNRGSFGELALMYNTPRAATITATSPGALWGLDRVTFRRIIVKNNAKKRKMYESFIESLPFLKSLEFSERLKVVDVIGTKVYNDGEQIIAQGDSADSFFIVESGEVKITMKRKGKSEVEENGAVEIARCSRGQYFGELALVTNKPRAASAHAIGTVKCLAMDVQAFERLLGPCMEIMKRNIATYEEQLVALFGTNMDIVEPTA
PKA-R1A activ: PKA-R1A complex activation; 0.083% of 340,000 active; activation, % at 11.4 µM; AID 504707; PKA-R1A dissociation, Cy5-IP20 fluorescence polarization; scaled: DMSO 0%, 113 µM cGMP 100%;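 active means percent activation above the mean of all tested compounds plus 3 SD, cut at about 19% in these data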;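 further: higher means more PKAc released from R1A so a rise in polarization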
T cell HTS: T cell immune modulators affecting CD8 T cell-vesicle binding | 2C CD8+ T cell-vesicle binding, flow cytometry; hits give low values | response (vesicle binding), % at 7 µM | 0.068% of 330,000 active;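 active means response, share of CD8 T cells binding vesicles, and their 90th percentile fluorescence all below set limits, cut at about 80% in these data, passing the limit was not always enough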;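 further: values below 100% mean blocked vesicle binding to the CD8+ T cells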
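Assay system: 2C TCR transgenic mouse naive CD8+ T cells, MACS-purified | Read-out: CD8+ gate FL2 mean fluorescence as % of same-row positive control | Signal: High-throughput flow cytometry with anti-B7-1 and anti-CD8 staining | Timing: Binding step 1.5 h, 37 °C, antibody labelling 20 min, ice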
HKDC1 act conf2: HKDC1 (human) activation, single-dose confirmed; inhibition, % at 20 µM; 14% of 740 active; shares compounds with HKDC1 inhibitor; recombinant HKDC1, G6PDH/diaphorase resazurin fluorescence; hits give low values;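 active means inhibition at or below a set negative limit, negative inhibition meaning the enzyme was activated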
The depositor's hits bear a star; i = inactive; · = no result given.

SMILES | HKDC1 inhibitor | ATG4B inhibitor | PfG6PD inh | PKA-R2B activ | PKA-R1A activ | T cell HTS | HKDC1 act conf2
COc1ccc2c(c1)c(=O)oc1c(C)c(OCc3cc(C(=O)O)oc3C)ccc12 | 78.7* | 10.9 | -17.2 | -4.3 | 0.2 | 272.5 | 11.3
COc1ccccc1N(CC(=O)N/N=C/c1c(O)ccc2ccccc12)S(C)(=O)=O | -40.2 | -40.9 | -9.2 | -8.4 | 8.0 | 308.6 | -28.1
NS(=O)(=O)c1ccc(NC(=S)N2CCN(C(=O)C3CCCO3)CC2)cc1 (stereo not drawn) | -5.6 | -3.9 | 42.5 | 2.7 | -1.1 | 253.9 | ·
Cc1[nH]n(-c2ccccc2)c(=O)c1/C=N/Nc1nncc(-c2ccccc2)n1 | -46.8 | -29.8 | -30.3 | -1.7 | 5.4 | 572.3 | -60.6*
Cc1cccc(NC(=O)CSCC(=O)N(C)Cc2c(F)cccc2Cl)c1 | 1.9 | 5.8 | -13.7 | -2.8 | -9.2 | 365.9 | ·
O=C(c1cccc(S(=O)(=O)N2CCCC2)c1)N1CCN(Cc2ccccc2)CC1 | -3.1 | 2.6 | -6.7 | -0.2 | -4.3 | 688.5 | ·
O=C(CCc1ccccc1)NCC(=O)N/N=C/c1ccc(O)cc1O | -43.3 | -3.6 | -26.9 | -9.9 | -2.8 | 165.7 | -5.8
CCCCCCCCn1ccc(=N)cc1 | -7.6 | -3.1 | -5.1 | -6.8 | 13.5 | 623.9 | ·
COc1ccccc1/C=C\C(=O)NCC(=O)N/N=C/c1ccc(O)cc1O | -40.9 | -14.7 | -29.5 | 0.6 | -3.2 | 153.9 | -32.0
Cn1nc(C(F)(F)F)c2cc(NC(=O)OCc3ccc(C(C)(C)C)cc3)sc21 | 0.9 | 0.3 | 28.1 | 0.4 | -3.3 | · | ·
O=C(CSc1ccccn1)Nc1ccc(NC(=O)CSc2ccccn2)cc1 | -0.6 | 0.0 | -24.4 | 2.4 | 3.6 | 439.3 | ·
O=C(O)C1Nc2c(O)cc(Cl)c([N+](=O)[O-])c2C2C=CCC12 (stereo not drawn) | 31.7 | 15.7 | 1.8 | 10.7 | 8.3 | 175.7 | 31.4
CC(NC(=O)C(Cc1ccccc1)=NO)c1ccccc1 (stereo not drawn) | -1.3 | -2.1 | 3.9 | 1.0 | -2.6 | · | ·
O=C(c1ccccc1)c1n[nH]c(-c2ccccc2)cc1=O | -42.2 | 2.0 | -3.1 | 5.4 | -8.1 | 201.5 | 16.3
Cc1cc(F)ccc1S(=O)(=O)Nc1ncnc2sc3c(c12)CCC3 | 11.6 | 31.0 | -10.9 | -3.1 | -10.1 | 192.1 | ·
Cc1ccc(N=Nc2ccc(O)c3ncccc23)cc1C | -43.2 | -1.2 | -19.9 | 13.2 | -6.7 | 115.9 | -40.4*
O=C(Nc1ccc(S(=O)(=O)Nc2ncccn2)cc1)c1ccc2ncsc2c1 | 33.9 | 0.3 | 15.4 | 2.8 | -3.8 | 376.4 | 33.1
COc1ccc(-c2cc(C(=O)NNC(=S)NC(=O)c3c(-c4ccccc4)noc3C)[nH]n2)cc1 | -45.7 | 6.6 | -54.8 | 0.8 | 4.4 | 295.4 | -50.1*
O=C(N/N=C/c1ccc[nH]1)c1sc2ccccc2c1Cl | -41.5 | -27.0 | 1.3 | -1.5 | -4.7 | 263.4 | -29.9
O=C(NNC(=O)c1ccccc1-n1cccc1)c1cccnc1 | · | · | 4.3 | -2.6 | -1.2 | · | ·
C/C(=N\NC(=O)c1c(C)nc2ccccn12)c1ccc(O)cc1O | -45.1 | 2.4 | -8.8 | -8.2 | -6.5 | 355.9 | -8.4
O=C(CNC(=O)c1cccs1)N/N=C/c1ccc(O)cc1O | -46.4 | -5.3 | -28.4 | -14.9 | -8.2 | 71.9 | -25.9
Nc1ncnc2c1ncn2[C@@H]1O[C@H](CNC(=O)[C@@H]2CCC(=O)N2)[C@@H](O)[C@H]1O | -5.2 | 2.9 | 2.5 | -11.1 | -4.1 | · | ·
O=C(Nc1cc(S(=O)(=O)N2CCOCC2)ccc1N1CCCCC1)c1ccccc1 | -3.8 | -9.2 | 0.1 | 7.0 | -0.3 | 367.4 | ·
COc1cc(/C=C2\SC(=Nc3ccc(Cl)c(C(=O)O)c3)NC2=O)c(Br)c(Br)c1O | 40.4* | 33.6 | 4.0 | -6.5 | 7.6 | 184.4 | 12.0
Cc1cc(C)n2[nH]c(=O)c(N=Nc3ccc(S(N)(=O)=O)cc3)c2n1 | -6.4 | -2.0 | 10.0 | -5.3 | -14.2 | 217.7 | ·
